{"data": "Assay results collected from several papers", "target": "Mitogen-activated protein kinase kinase kinase 4 (MAP3K4, Homo sapiens, UniProt Q9Y6R4)"}
{"SMILES": "C[C@@]1(Cc2ccc(C#N)cc2)C(=O)N(c2cc(Cl)cc(Cl)c2)c2ncc(C(=O)NC3(c4nc(C5CCC5)no4)CC3)n21", "assay": "cell-free assay, competition with immobilised ligand", "conditions": "1 µM", "remaining binding": "100%"}
{"SMILES": "O=C(NCCCN1CCOCC1)c1ccc(Nc2nccc(-c3cc4ccccc4s3)n2)cc1", "assay": "binding, competition with immobilised ligand", "conditions": "1 µM", "remaining binding": "68%"}
{"SMILES": "N#Cc1ccccc1CSc1nnc2c(n1)[nH]c1ccccc12", "assay": "binding, competition with immobilised ligand", "conditions": "10 µM", "remaining binding": "100%"}
{"SMILES": "Cc1cnn2ncc(-c3ccnc(N(C)C)n3)c2c1", "assay": "binding", "conditions": "1 µM", "remaining binding": "86%"}
{"SMILES": "CN(C)C(=O)Cn1cc(-c2nc([C@@](C)(c3ccc(-c4cnc(N)nc4)cc3)C3CC3)no2)cn1", "assay": "cell-free assay, competition with immobilised ligand", "conditions": "1 µM", "remaining binding": "91%"}
{"SMILES": "C[C@@H]1CN(c2ccc3ncc(-c4ccc5[nH]nc(C6CC6)c5c4)n3n2)C[C@H](C)O1", "assay": "binding, competition with immobilised ligand", "conditions": "0.5 µM", "remaining binding": "100%"}
{"SMILES": "C[C@@H]1CN(c2cc(-c3n[nH]c4ccc(OC5(C)CC5)cc34)ncn2)C[C@H](C)O1", "assay": "cell-free assay, competition with immobilised ligand", "conditions": "0.1 µM", "remaining binding": "100%"}
{"SMILES": "O=C(NCC1CCOCC1)c1n[nH]cc1NC(=O)c1c(F)cccc1F", "assay": "binding, competition with immobilised ligand", "conditions": "1 µM", "remaining binding": "100%"}
{"SMILES": "O=C(NCCCN1CCOCC1)c1ccc(Nc2ncc(Cl)c(-c3ccc(Cl)s3)n2)cc1", "assay": "binding, competition with immobilised ligand", "conditions": "1 µM", "remaining binding": "54%"}
{"SMILES": "CN(C)C(=O)Cn1cc(-c2nc(C3(c4ccc(-c5cnc(N)nc5)cc4)CC3)no2)cn1", "assay": "cell-free assay, competition with immobilised ligand", "conditions": "1 µM", "remaining binding": "92%"}
{"SMILES": "Nc1ncc2c(n1)-c1c([nH]c3ccc(C#CC4CC4)cc13)CCCC2", "assay": "binding, competition with immobilised ligand", "conditions": "1 µM", "remaining binding": "92%"}
{"SMILES": "COc1ncc2cc3ccccc3nc2c1C#N", "assay": "cell-free assay, competition with immobilised ligand", "conditions": "5 µM", "remaining binding": "91%"}
{"SMILES": "N[C@@H]1CCN(c2nccc(-c3cnn4ncccc34)n2)C1", "assay": "binding", "conditions": "1 µM", "remaining binding": "100%"}
{"SMILES": "Cc1cnc(Nc2ccc(C(=O)N3CCC(N4CCCC4)CC3)cc2)nc1-c1cc2ccccc2s1", "assay": "binding, competition with immobilised ligand", "conditions": "1 µM", "remaining binding": "32%"}
{"SMILES": "O=C(O)[C@H]1[C@H](Cn2nnc3ccccc3c2=O)CC[C@@H]1C(=O)c1ccc(OCCC2CCOCC2)cc1", "assay": "cell-free assay, competition with immobilised ligand", "conditions": "1 µM", "remaining binding": "100%"}
{"SMILES": "C=CC(=O)N1CCC(C(=O)NCC(=O)N2CCN(c3nc(-c4cnc(N)nc4C(F)F)nc(N4CCOCC4)n3)CC2)CC1", "assay": "binding, competition with immobilised ligand", "conditions": "1 µM", "remaining binding": "100%"}
{"SMILES": "CCC(=O)N[C@H]1CC[C@@H](C(=O)N(C)c2ccc(-c3nc4ccccc4o3)cc2)C1", "assay": "cell-free assay, competition with immobilised ligand", "conditions": "1 µM", "remaining binding": "100%"}
{"SMILES": "CN(C)c1ncc(F)c(-c2cnn3ncccc23)n1", "assay": "binding", "conditions": "1 µM", "remaining binding": "100%"}
{"SMILES": "COc1cnc(Nc2cccc(S(N)(=O)=O)c2)nc1N1CCN(c2ccccc2)C(=O)C1", "assay": "binding, competition with immobilised ligand", "conditions": "1 µM", "remaining binding": "100%"}
{"SMILES": "COc1ccnn2ncc(-c3ccnc(N(C)C)n3)c12", "assay": "binding", "conditions": "1 µM", "remaining binding": "100%"}
{"SMILES": "FC(F)(F)Oc1cccc(-c2cnc3ccc(-c4ccncc4)nn23)c1", "assay": "cell-free assay, competition with immobilised ligand", "conditions": "5 µM", "remaining binding": "84%"}
{"SMILES": "CN(CCCC(F)(F)F)c1nccc(-c2cnn3ncccc23)n1", "assay": "binding", "conditions": "1 µM", "remaining binding": "81%"}
{"SMILES": "C[C@H](c1ccnc(Nc2nc3ccc(-c4cc(N(C)C)ncn4)cc3[nH]2)c1)N1CCN(C(=O)CC(F)(F)F)CC1", "assay": "cell-free assay, competition with immobilised ligand", "conditions": "0.1 µM", "remaining binding": "96%"}
